From ChEMBL document CHEMBL1154864, “Oblongolides from the endophytic fungus Phomopsis sp. BCC 9789” (J Nat Prod, 2010) come the findings set out here.

Assay [1] relates to Mycobacterium tuberculosis. The assay can be described thus: Antituberculosis activity against Mycobacterium tuberculosis H37Ra after 4 days by Alamar blue assay. Type of assay: functional. As to conditions: 96 h. In a few lines: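 Microplate resazurin (Alamar Blue) growth-inhibition assay against M. tuberculosis H37Ra; MIC taken as the lowest concentration giving ≥90% growth inhibition.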

The subject of the next assay is KB. The assay is described as follows: Cytotoxicity against human KB cells by SRB assay. Type of assay: functional, cell-based. In a few lines: (§1)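 Colorimetric cytotoxicity assay run on oral human epidermal carcinoma (KB), human breast cancer (BC), human small-cell lung cancer (NCI-H187) and African green monkey kidney fibroblast (Vero) cells. IC50 values are reported in µM.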

Assay [2] in a line: Cytotoxicity against human BC cells by SRB assay. Format: functional, cell-based. In a few lines: as §1
The test system of another assay is NCI-H187. The assay can be described thus: Cytotoxicity against human NCI-H187 cells by SRB assay. Format: functional, cell-based. In a few lines:
as §1
(In general: Sulforhodamine B stains cellular protein and so reports cell mass.)

The next assay relates to Vero. The assay can be described thus: Cytotoxicity against African green monkey Vero cells by SRB assay. Type of assay: cell-based. As to conditions: Chlorocebus sabaeus. In a few lines: as §1
Another assay relates to Human alphaherpesvirus 1. The assay can be described thus: Antiviral activity against Herpes simplex virus type 1. Type of assay: functional, organism-based. In a few lines:
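HSV-1 antiviral activity read out by a colorimetric method, with IC50 values in µM.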

Broadly, the MIC is the least concentration at which growth counts as inhibited. By IC50 is commonly meant the concentration that gives 50% inhibition.

In brackets after ≈: the same amount, converted by molar mass.

Consider `C[C@H]1CC[C@H]2[C@@H](C=C[C@@H]3[C@@H](O)O[C@@H](CO)C(=O)[C@@]32C)C1`, for which, in assay [1], the MIC is more than 178 µM. Besides, the IC50 in the assay with KB was more than 71 µM; in assay [2], more than 71 µM; with NCI-H187, more than 71 µM; in the assay with Vero, more than 178 µM.
In assay [1], `Cc1ccc(O)c2c1C[C@@H](C)OC2=O` returned an MIC of more than 260 µM. Besides, the IC50 with KB was more than 104 µM; in assay [2] it was more than 104 µM; with NCI-H187 it was more than 104 µM; with Vero it was more than 260 µM.
In turn, `Nc1nc2c(ncn2COCCO)c(=O)[nH]1` [ACYCLOVIR] displayed an IC50 in the assay on Human alphaherpesvirus 1 of 13 µM.
As for `COc1cccc2c1C(=O)c1c(O)c3c(c(O)c1C2=O)C[C@@](O)(C(=O)CO)C[C@@H]3O[C@H]1C[C@H](N)[C@H](O)[C@H](C)O1` [DOXORUBICIN], the IC50 in the assay with KB amounted to 0.24 µM; with NCI-H187, 0.08 µM.
Consider `Cc1c2ccncc2c(C)c2c1[nH]c1ccccc12` [ELLIPTECINE], for which half-maximal inhibition in the assay on Vero (IC50) required 1.75 µM.
`NNC(=O)c1ccncc1` [ISONIAZID]: inhibition of growth in assay [1] (MIC) required 0.36 µM (≈ 0.0494 µg/mL).
In assay [1], `C[C@H]1CC[C@H]2[C@@H](C=C[C@]3(O)COC(=O)[C@]23C)C1` [OBLONGOLIDE C] registered an MIC of more than 212 µM. In addition, the IC50 was more than 85 µM in the assay with KB, more than 85 µM in assay [2], more than 85 µM in the assay with NCI-H187 and more than 212 µM with Vero.
As for `C[C@H]1CC[C@H]2[C@H](C1)[C@@H]1O[C@@H]1[C@@H]1COC(=O)[C@]21C` [OBLONGOLIDE Q], in assay [1], the MIC was more than 212 µM. In addition, the IC50 in the assay on KB was more than 85 µM; in assay [2] it was more than 85 µM; in the assay with NCI-H187 it was more than 85 µM; with Vero, more than 212 µM.
`C[C@H]1CC[C@H]2[C@@H](C=C[C@@H]3CO[C@](C)(O)C(=O)[C@@]32C)C1` [OBLONGOLIDE T] displayed an MIC in assay [1] of more than 189 µM. Also, the IC50 was more than 76 µM in the assay with KB, more than 76 µM in assay [2], more than 76 µM in the assay on NCI-H187 and more than 189 µM in the assay with Vero.
`C[C@H]1CC[C@H]2[C@@H](C=C[C@@H]3COC(=O)[C@@](O)(CO)[C@@]32C)C1` [OBLONGOLIDE W1] returned an MIC in assay [1] of 178 µM (≈ 49.9 µg/mL). The IC50 in the assay with KB is more than 71 µM; in assay [2], more than 71 µM; with NCI-H187, more than 71 µM; in the assay on Vero, more than 178 µM.
In the case of `C[C@H]1CC[C@H]2[C@@H](C=C[C@@H]3COC(=O)[C@](O)(CO)[C@@]32C)C1` [OBLONGOLIDE W2], the MIC in assay [1] was more than 178 µM. Besides, the IC50 with KB is more than 71 µM; in assay [2] it was more than 71 µM; in the assay on NCI-H187, more than 71 µM; in the assay on Vero, more than 178 µM.
`C[C@H]1CC[C@H]2[C@@H](C=C[C@@H]3CO[C@@](O)(CO)C(=O)[C@@]32C)C1` [OBLONGOLIDE X] gave an MIC in assay [1] of more than 178 µM. Further, the IC50 with KB is more than 71 µM; in assay [2], more than 71 µM; in the assay on NCI-H187, more than 71 µM; with Vero, 96 µM.
In assay [1], `CO[C@]1(C(C)=O)OC[C@H]2C=C[C@H]3C[C@@H](C)CC[C@@H]3[C@]21C` [OBLONGOLIDE Y] came in with a minimal inhibitory concentration (MIC) of more than 180 µM. Also, the IC50 in the assay with KB is more than 72 µM; in assay [2], 48 µM; with NCI-H187 it was more than 72 µM; with Vero, more than 180 µM.
With `CC(=O)[C@@]1(OCCc2ccccc2)OC[C@H]2C=C[C@H]3C[C@@H](C)CC[C@@H]3[C@]21C` [OBLONGOLIDE Z], the MIC in assay [1] was more than 136 µM. Besides, the IC50 in the assay on KB worked out at 37 µM; in assay [2], 26 µM; in the assay with NCI-H187 it was 32 µM; with Vero it was 60 µM.
`C[C@H]1CC[C@H]2[C@@H](C=C[C@@H]3COC(=O)[C@@]32C)C1` [OBLONGOLIDE] displayed an MIC in assay [1] of 227 µM (≈ 50 µg/mL). The IC50 in the assay on KB was more than 91 µM; in assay [2], more than 91 µM; with NCI-H187 it was more than 91 µM; in the assay on Vero, more than 227 µM.
